Data published in ChEMBL document CHEMBL1156698, “Syntheses of tetrahydroisoquinoline derivatives that inhibit NO production in activated BV-2 microglial cells” (Eur J Med Chem, 2008).

Legend:
Type in all cases: functional
Parameters in all cases: scale not given: the % may be the effect or the level left
BV-2 [1] = test: Inhibition of LPS-induced NO production in mouse BV2 microglia cells assessed as nitrite levels at 100 uM relative to untreated control
Procedure, shortened: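 BV-2 microglia seeded 2 × 10^5 cells/well in 24-well plates. After 24 h, fresh medium with LPS ([…]) and compound in DMSO added at the same time. After 24 h, nitrite in the medium measured by Griess reaction (sulfanilamide, naphthylethylenediamine, H3PO4) with absorbance at 540 nm. Given as % of LPS-activated cells.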

BV-2 [2] = test: Inhibition of LPS-induced tetrahydrobiopterin production in mouse BV2 microglia cells assessed as tetrahydrobiopterin levels at 10 uM relative to untreated control
Procedure, shortened: (§1)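 BV-2 cells in 24-well plates (2 × 10^5/well) stimulated with LPS ([…]) in fresh medium together with compound in DMSO for 24 h. Medium was treated with phosphoric acid and acidic iodine (I2/KI in trichloroacetic acid) for 1 h in the dark. Oxidation stopped with ascorbic acid, then centrifuged and diluted. BH4 given as % of LPS-activated cells.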

BV-2 [3] = test: Inhibition of LPS-induced tetrahydrobiopterin production in mouse BV2 microglia cells assessed as tetrahydrobiopterin levels at 30 uM relative to untreated control; procedure, shortened: as §1
BV-2 [4] = test: Inhibition of LPS-induced tetrahydrobiopterin production in mouse BV2 microglia cells assessed as tetrahydrobiopterin levels at 60 uM relative to untreated control; procedure, shortened: as §1
BV-2 [5] = test: Inhibition of LPS-induced tetrahydrobiopterin production in mouse BV2 microglia cells assessed as tetrahydrobiopterin levels at 100 uM relative to untreated control; procedure, shortened: as §1
BV-2 [6] = test: Inhibition of LPS-induced tetrahydrobiopterin production in mouse BV2 microglia cells assessed as tetrahydrobiopterin levels at 50 uM relative to untreated control; procedure, shortened: as §1

SMILES: CCCCN1CCc2cc(OC)c(O)cc2C1
- Activity (BV-2 [1]): 111%

SMILES: COc1cc2c(cc1O)C(C)N(C(C)=O)CC2 (stereo not given)
- Activity (BV-2 [1]): 40%
- Activity (BV-2 [2]): 99%
- Activity (BV-2 [3]): 59%
- Activity (BV-2 [4]): 59%
- Activity (BV-2 [5]): 52%

SMILES: COc1cc2c(cc1O)C(C(C)C)N(C(C)=O)CC2 (stereo not given)
- Activity (BV-2 [1]): 39%

SMILES: CCC(=O)N1CCc2cc(OC)c(O)cc2C1
- Activity (BV-2 [1]): 36%
- Activity (BV-2 [2]): 86%
- Activity (BV-2 [4]): 72%
- Activity (BV-2 [5]): 51%

SMILES: COc1cc2c(cc1O)C(c1ccccc1)N(C(C)=O)CC2 (stereo not given)
- Activity (BV-2 [1]): 51%

SMILES: CCCN1CCc2cc(OC)c(O)cc2C1
- Activity (BV-2 [1]): 82%

SMILES: CCCC(=O)N1CCc2cc(OC)c(O)cc2C1
- Activity (BV-2 [1]): 74%

SMILES: COc1cc2c(cc1O)C(CC(C)C)N(C(C)=O)CC2 (stereo not given)
- Activity (BV-2 [1]): 113%

SMILES: COc1cc2c(cc1O)C(Cc1ccccc1)N(C(C)=O)CC2 (stereo not given)
- Activity (BV-2 [1]): 96%

SMILES: COc1cc2c(cc1O)C(C1CCC1)N(C(C)=O)CC2 (stereo not given)
- Activity (BV-2 [1]): 69%

SMILES: CCCC1c2cc(O)c(OC)cc2CCN1C(C)=O (stereo not given)
- Activity (BV-2 [1]): 84%

SMILES: COc1cc2c(cc1O)CN(C(=O)C(C)C)CC2
- Activity (BV-2 [1]): 82%

SMILES: COc1cc2c(cc1O)CN(C(=O)CC(C)C)CC2
- Activity (BV-2 [1]): 90%

SMILES: CCC1c2cc(O)c(OC)cc2CCN1C(C)=O (stereo not given)
- Activity (BV-2 [1]): 50%

SMILES: COc1cc2c(cc1O)CN(C(C)=O)CC2
- Activity (BV-2 [1]): 46%
- Activity (BV-2 [5]): 55%
- Activity (BV-2 [6]): 79%

SMILES: COc1cc2c(cc1O)CN(CC1CCCCC1)CC2
- Activity (BV-2 [1]): 63%

SMILES: COc1cc2c(cc1O)C(C1CC1)N(C(C)=O)CC2 (stereo not given)
- Activity (BV-2 [1]): 60%

SMILES: COc1cc2c(cc1O)CN(C(=O)C1CCCCC1)CC2
- Activity (BV-2 [1]): 64%
- Activity (BV-2 [3]): 95%
- Activity (BV-2 [4]): 71%
- Activity (BV-2 [5]): 63%
